Activity calls are given as the source filed them. The rule behind the calls is not given here.
Assays:
[1] = test system: Severe acute respiratory syndrome coronavirus 2; assay: Inhibition of SARS-CoV-2 Main protease using MCA-AVLQSGFR-Lys(Dnp)-Lys-NH2 as substrate at 5 uM preincubated for 10 mins followed by substrate addition and measured after 10 mins by FRET assay relative to control; conditions: time 20.0 min
[2] = Inhibition of SARS-CoV-2 Main protease using MCA-AVLQSGFR-Lys(Dnp)-Lys-NH2 as substrate preincubated for 10 mins followed by substrate addition and measured after 10 mins by FRET assay; set-up: species or system Severe acute respiratory syndrome coronavirus 2
Procedure, shortened: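 Mpro (1.5 μM stock) was preincubated with purified compound for 10 min at 37 °C in Tris–HCl/NaCl, pH 7.3. FRET substrate was then added and fluorescence (ex 320/em 405) followed for 10 min. Inhibition was calculated from initial 60 s slopes versus control and blank wells. Compounds were tested at 0.1, 0.5, 1, 5 and 10 μM in three independent experiments, and IC50 was fitted.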

SARS-CoV-2 [3] = assay: Antiviral activity against SARS-CoV-2 infected in African green monkey Vero E6 cells pre-infected with cells for 1 hr followed by compound treatment and measured after 25 to 26 hrs by ELISPOT assay; assay type: functional, organism-based; conditions: Severe acute respiratory syndrome coronavirus 2, Vero C1008
[4] = Cytotoxicity against African green monkey Vero E6 cells assessed as cell viability measured for 26 hrs by MTS assay; assay type: toxicity, cell-based, Vero C1008; conditions: chlorocebus sabaeus
Procedure, shortened: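 Vero E6 cells were seeded at 1.7 × 10^4 per well in DMEM/10% FBS for 24 h. They were then exposed to compound in DMEM/5% FBS (final 1% DMSO) for 26 h at 37 °C, 5% CO2. MTS/PMS was added for 4 h and A490 read, minus media blank, normalised to DMSO wells. CC50 was fitted by four-parameter model with bottom fixed at zero, from ≥3 replicates.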

[5] = Metabolic stability in rat liver microsome assessed as parent compound remaining measured immediately in presence of NADPH by LC-MS/MS analysis; assay type: ADME; conditions: liver microsomes, read-out: Stability
Procedure, shortened: (§1)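 Microsomes (0.5 mg/mL) and 1 μM compound (final) in 100 mM phosphate buffer were prewarmed 5 min at 37 °C. Reactions were started with NADPH-regenerating solution; a no-NADPH control was run. Samples at 0, 5, 15, 30 and 60 min were quenched with cold MeOH:acetonitrile 1:1 containing labetalol/tolbutamide internal standards. Percent remaining is mean of n = 2. t1/2 came from the slope, and CLint was scaled with factor 1800.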

[6] = Metabolic stability in rat liver microsome assessed as parent compound remaining measured at 5 mins in presence of NADPH by LC-MS/MS analysis; assay type: ADME; conditions: liver microsomes, read-out: Stability; procedure, shortened: as §1
[7] = Metabolic stability in rat liver microsome assessed as parent compound remaining measured at 15 mins in presence of NADPH by LC-MS/MS analysis; assay type: ADME; conditions: liver microsomes, read-out: Stability; procedure, shortened: as §1
[8] = Metabolic stability in rat liver microsome assessed as parent compound remaining measured at 30 mins in presence of NADPH by LC-MS/MS analysis; assay type: ADME; conditions: liver microsomes, read-out: Stability; procedure, shortened: as §1
[9] = Metabolic stability in rat liver microsome assessed as parent compound remaining measured at 60 mins in presence of NADPH by LC-MS/MS analysis; assay type: ADME; conditions: liver microsomes, read-out: Stability; procedure, shortened: as §1
[10] = Metabolic stability in rat liver microsome assessed as half life measured up to 60 mins in presence of NADPH by LC-MS/MS analysis; assay type: ADME; conditions: liver microsomes; procedure, shortened: as §1
[11] = Metabolic stability in rat liver microsome assessed as intrinsic clearance measured up to 60 mins in presence of NADPH by LC-MS/MS analysis; assay type: ADME; conditions: liver microsomes; procedure, shortened: as §1
SARS-CoV-2 [12] = assay: Antiviral activity against SARS-CoV-2; assay type: functional, organism-based; conditions: Severe acute respiratory syndrome coronavirus 2
[13] = Drug degradation in rat liver microsome measured within 15 mins in presence of NADPH by LC-MS/MS analysis; assay type: ADME; conditions: liver microsomes, read-out: Drug degradation; procedure, shortened: as §1

O=C(c1cccnc1)N1CCN(c2ccc(Cl)c(Cl)c2)[C@H](c2cn(-c3ccc4c(c3)OCO4)nn2)C1
inhibition [1]: Active | IC50 [2]: 2230 nM | EC50 (SARS-CoV-2 [3]): 6320 nM | CC50 at 26 h [4]: > 100000 nM

O=C(c1cccnc1)N1CCN(c2ccc(Cl)c(Cl)c2)[C@H](c2cn(-c3ccc(CO)cc3)nn2)C1
inhibition [1]: Active | IC50 [2]: 1870 nM | EC50 (SARS-CoV-2 [3]): 6990 nM | remaining at 0 min [5]: 100% | remaining at 5 min [6]: 70.7% | remaining at 0.25 h [7]: 36.5% | remaining at 0.5 h [8]: 13.3% | remaining at 1 h [9]: 5.1% | half-life [10]: 10.3 min | CLint scaled [11]: 242 mL/min/kg

Cn1cnc(Cn2c(=O)[nH]/c(=N\c3cc4cn(C)nc4cc3Cl)n(Cc3cc(F)c(F)cc3F)c2=O)n1
EC50 (SARS-CoV-2 [12]): 110 nM

O=C(NCc1cccs1)[C@@H]1CN(C(=O)c2cccnc2)CCN1c1ccc(Cl)c(Cl)c1
inhibition [1]: Active | IC50 [2]: 390 nM | EC50 (SARS-CoV-2 [3]): 1780 nM | remaining at 0 min [5]: 100% | remaining at 5 min [6]: 22.7% | remaining at 0.25 h [7]: 1.56% | remaining at 0.5 h [8]: 0% | remaining at 1 h [9]: 0% | half-life [10]: 2.51 min | CLint scaled [11]: 994 mL/min/kg | metabolised at 0.25 h [13]: 100%

O=C(O)Cc1ccccc1Nc1c(Cl)cccc1Cl [DICLOFENAC]
half-life [10]: 16.6 min | CLint scaled [11]: 150 mL/min/kg

Reference: ChEMBL document CHEMBL6134770, “Miniaturized click chemistry and direct screening facilitate the discovery of triazole piperazine SARS-CoV-2 Mpro inhibitors with improved metabolic stability” (RSC Med Chem, 2025)
